The target in assay [1] is Kappa-type opioid receptor (Cavia porcellus, UniProt P41144). Briefly: Displacement of [3H]U-69593 from kappa opioid receptor in guinea pig brain membrane. It is filed as cell membranes. On the technique in general: Loss of bound radioactivity is the signal in a displacement assay; it reports binding, not function.
In assay [2] the target is Delta-type opioid receptor (Rattus norvegicus, UniProt P33533). Briefly: Displacement of [3H]DSLET from delta opioid receptor in rat brain membrane. Format: cell membranes.
Assay [3] addresses Mu-type opioid receptor (Rattus norvegicus, UniProt P33535). Put plainly: Displacement of [3H]DAMGO from mu opioid receptor in rat brain membrane. It is filed as cell membranes.
Assay [4] has as its target Opioid receptors; mu & delta (Rattus norvegicus) (UniProt P33533+P33535). Put plainly: Selectivity for mu opioid receptor over delta receptor. It is filed as protein assay.
Assay [5] addresses Mu-type opioid receptor (Cavia porcellus) (UniProt P97266). Briefly: Activity at mu opioid receptor assessed as antagonizing effect against TAPP by GPI assay. Format: functional. In short, it runs like this: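 Antagonism of the µ agonist TAPP measured in guinea pig ileum (GPI) preparation; Ke determined, reported as mean of three to six determinations.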
Assay [6] addresses Kappa-type opioid receptor (Cavia porcellus) (UniProt P41144). Briefly: Activity at kappa opioid receptor assessed as antagonizing effect against U50,488 by GPI assay. Format: functional. In short, it runs like this:
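Antagonism of the κ agonist U50,488 measured in guinea pig ileum (GPI) preparation; Ke determined, reported as mean of three to six determinations.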

The target of assay [7] is Opioid receptor (mu and kappa) (Cavia porcellus) (UniProt P41144+P97266). Briefly: Ratio of Ke for mu opioid receptor to Ke for kappa opioid receptor. It is filed as protein assay.
In assay [8] the target is Delta-type opioid receptor (Mus musculus) (UniProt P32300). Briefly: Activity at delta opioid receptor assessed as antagonizing effect against DPDPE by MVD assay. It is filed as functional. In short, it runs like this: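 Antagonism at δ receptors measured in mouse vas deferens (MVD) preparation; Ke determined, reported as mean of three to six determinations.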
A short description of assay [9]: Ratio of Ke for guinea pig mu opioid receptor to Ke for mouse delta opioid receptor.
The nature of assay [10]: Selectivity for rat mu opioid receptor over guinea pig kappa opioid receptor.

The results in this text go back to ChEMBL document CHEMBL1146183, “Replacement of the N-terminal tyrosine residue in opioid peptides with 3-(2,6-dimethyl-4-carbamoylphenyl)propanoic acid (Dcp) results in novel opioid antagonists” (J Med Chem, 2006).

Kappa-type opioid receptor, sequence (P41144 whole entry): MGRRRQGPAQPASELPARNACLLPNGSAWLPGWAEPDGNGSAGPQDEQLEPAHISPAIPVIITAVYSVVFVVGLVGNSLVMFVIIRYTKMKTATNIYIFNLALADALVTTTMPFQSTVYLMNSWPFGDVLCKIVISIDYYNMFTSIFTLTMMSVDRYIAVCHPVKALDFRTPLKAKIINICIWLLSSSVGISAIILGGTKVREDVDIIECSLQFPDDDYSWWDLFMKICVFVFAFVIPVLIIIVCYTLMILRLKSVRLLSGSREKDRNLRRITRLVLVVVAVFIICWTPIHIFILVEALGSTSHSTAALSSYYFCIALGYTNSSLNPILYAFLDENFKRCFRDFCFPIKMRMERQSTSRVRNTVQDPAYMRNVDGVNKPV
Mu-type opioid receptor, sequence (P33535 whole entry): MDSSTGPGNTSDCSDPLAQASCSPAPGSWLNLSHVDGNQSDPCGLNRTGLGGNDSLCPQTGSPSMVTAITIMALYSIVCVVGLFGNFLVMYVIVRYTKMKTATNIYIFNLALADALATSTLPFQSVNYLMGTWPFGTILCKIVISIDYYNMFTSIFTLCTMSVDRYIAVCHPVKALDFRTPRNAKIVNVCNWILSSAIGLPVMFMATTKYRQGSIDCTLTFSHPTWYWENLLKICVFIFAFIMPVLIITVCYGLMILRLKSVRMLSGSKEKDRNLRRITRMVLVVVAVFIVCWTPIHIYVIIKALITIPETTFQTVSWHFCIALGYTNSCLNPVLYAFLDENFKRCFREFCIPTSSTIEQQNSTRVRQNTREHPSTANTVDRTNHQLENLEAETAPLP
Delta-type opioid receptor, sequence (P33533 whole entry): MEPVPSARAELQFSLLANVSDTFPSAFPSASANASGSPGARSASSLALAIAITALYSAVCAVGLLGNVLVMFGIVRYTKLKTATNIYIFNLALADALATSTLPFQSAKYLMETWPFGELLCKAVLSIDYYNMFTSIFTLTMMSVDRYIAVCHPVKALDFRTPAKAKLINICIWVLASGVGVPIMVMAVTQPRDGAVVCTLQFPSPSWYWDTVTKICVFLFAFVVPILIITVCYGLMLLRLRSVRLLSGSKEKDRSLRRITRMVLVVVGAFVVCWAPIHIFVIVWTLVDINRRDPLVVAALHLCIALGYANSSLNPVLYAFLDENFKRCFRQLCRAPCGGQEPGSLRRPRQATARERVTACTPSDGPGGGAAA
Opioid receptor (mu and kappa) (Cavia porcellus), sequence (P41144 whole entry, looked up): as the sequence (P41144 whole entry) above
Opioid receptor (mu and kappa) (Cavia porcellus), sequence (P97266 whole entry, looked up): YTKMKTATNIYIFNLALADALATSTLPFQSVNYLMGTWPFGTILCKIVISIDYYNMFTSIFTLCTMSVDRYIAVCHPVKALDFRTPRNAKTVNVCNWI
Kappa-type opioid receptor (Cavia porcellus), sequence (P41144 whole entry): as the sequence (P41144 whole entry) above
Delta-type opioid receptor (Mus musculus), sequence (P32300 whole entry): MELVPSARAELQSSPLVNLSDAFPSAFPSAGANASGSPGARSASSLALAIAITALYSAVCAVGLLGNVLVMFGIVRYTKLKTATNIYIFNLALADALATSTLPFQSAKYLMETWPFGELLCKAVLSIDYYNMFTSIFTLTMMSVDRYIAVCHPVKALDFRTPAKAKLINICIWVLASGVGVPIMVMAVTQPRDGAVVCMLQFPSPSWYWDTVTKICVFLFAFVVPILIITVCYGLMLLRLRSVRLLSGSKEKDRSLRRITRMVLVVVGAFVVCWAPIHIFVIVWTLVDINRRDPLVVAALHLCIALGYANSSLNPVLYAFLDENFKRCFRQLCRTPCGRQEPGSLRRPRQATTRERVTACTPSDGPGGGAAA
Mu-type opioid receptor (Cavia porcellus), sequence (P97266 whole entry): as the sequence (P97266 whole entry, looked up) above
Opioid receptors; mu & delta (Rattus norvegicus), sequence (P33533 whole entry, looked up): as the sequence (P33533 whole entry) above
Opioid receptors; mu & delta (Rattus norvegicus), sequence (P33535 whole entry, looked up): as the sequence (P33535 whole entry) above

For `CC[C@H](C)[C@H](NC(=O)[C@H](CCCNC(=N)N)NC(=O)[C@H](CCCNC(=N)N)NC(=O)[C@H](CC(C)C)NC(=O)[C@H](Cc1ccccc1)NC(=O)CNC(=O)CNC(=O)CCc1c(C)cc(C(N)=O)cc1C)C(=O)N[C@@H](CCCNC(=N)N)C(=O)N1CCC[C@H]1C(=O)N[C@@H](CCCCN)C(N)=O`, the Ki – broadly, a measure of affinity in units of concentration, obtained from inhibition or displacement – in assay [1] turned out to be 32 nM; in [2], 129 nM; in assay [3], 44.9 nM.
For `Cc1cc(C(N)=O)cc(C)c1CCC(=O)NC1CSSCC(C(N)=O)NC(=O)[C@H](Cc2ccc([N+](=O)[O-])cc2)NC(=O)CNC1=O` (stereo in doubt), the Ratio Ki came to 9 in assay [4] and 345 in assay [10]. Besides, the Ki in assay [1] turned out to be 980 nM; in assay [2] it was 25.8 nM; in [3], 2.84 nM. Further, the Ke turned out to be 3.92 nM in assay [5], 74.1 nM in assay [6] and 176 nM in [8]. The Ratio Ke stood at 19 in assay [7] and 45 in assay [9].
`Cc1cc(O)cc(C)c1CCC(=O)NC1CSSCC(C(N)=O)NC(=O)[C@H](Cc2ccc([N+](=O)[O-])cc2)NC(=O)CNC1=O` (stereo in doubt): the figures for the Ratio Ki in assay [4] and in assay [10] were 2 and 62, respectively. In addition, the Ki in assay [1] turned out to be 299 nM; in assay [2], 11.6 nM; in assay [3] it was 4.79 nM. For the same compound, the Ke in assay [5] was determined as 3.68 nM; in assay [6], 22.6 nM; in assay [8] it was 63.3 nM. The Ratio Ke in [7] came to 6; in assay [9], 17.
